Results reported in ChEMBL document CHEMBL3525997, “Debrisoquine metabolism and CYP2D expression in marmoset liver microsomes” (Drug Metab Dispos, 2012).
Blank lines part the entries; values can stand above or below the molecule they belong to.

Legend:
Assay type in all cases: ADME, Callithrix jacchus
[1] = Drug metabolism in marmoset liver microsomes treated with [14C]debrisoquine at 500 uM after 180 mins by NMR analysis; settings: 3 h
Outline: (§1)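 Large-scale incubation to generate metabolites for structural identification. Pooled marmoset liver microsomal protein 4 mg/ml (batch 1), 6 mM NADPH, 50 mM Tris-HCl pH 7.69, total 35 ml. Reaction started with [14C]debrisoquine to a final concentration of 500 µM and incubated for 180 min.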

[2] = Drug metabolism in marmoset liver microsomes treated with [14C]debrisoquine at 500 uM after 120 mins by radio-HPLC chromatography; settings: 2 h
Outline: (§2)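 Pooled male marmoset liver microsomes (5 mg/ml, batch 1) incubated with [14C]debrisoquine 500 µM, NADPH 6 mM, Tris-HCl 50 mM pH 7.69, 37°C, 120 min. Protein precipitated, supernatant injected on C18 reversed-phase HPLC with 10 mM TFA/acetonitrile linear gradient over 40 min. Detection by UV at 211 nm, radioactivity flow detector, and ESI+ LC-MS/MS with product ion spectra.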

[3] = Drug metabolism in marmoset liver microsomes treated with [14C]debrisoquine at 500 uM after 120 mins by LC/MS/MS analysis; settings: 2 h; outline: as §2
[4] = Drug metabolism in marmoset liver microsomes assessed as 7-hydroxydebrisoquine formation at 500 uM after 180 mins by NMR analysis; settings: 3 h; outline: as §1
[5] = Drug metabolism in marmoset liver microsomes assessed as 4-hydroxydebrisoquine formation at 500 uM after 180 mins by NMR analysis; settings: 3 h; outline: as §1
[6] = Drug metabolism in marmoset liver microsomes assessed as 8-hydroxydebrisoquine formation at 500 uM after 180 mins by NMR analysis; settings: 3 h; outline: as §1
[7] = Drug metabolism in marmoset liver microsomes assessed as 5-hydroxydebrisoquine formation at 500 uM after 180 mins by NMR analysis; settings: 3 h; outline: as §1
[8] = Drug metabolism in marmoset liver microsomes assessed as 6-hydroxydebrisoquine formation at 500 uM after 180 mins by NMR analysis; settings: 3 h; outline: as §1
[9] = Drug metabolism in marmoset liver microsomes assessed as 6,7-hydroxydebrisoquine formation at 500 uM after 180 mins by NMR analysis; settings: 3 h; outline: as §1
[10] = Drug metabolism in marmoset liver microsomes assessed as metabolite MF-1 formation at 500 uM after 120 mins by LC/MS/MS analysis; settings: 2 h; outline: as §2
[11] = Drug metabolism in marmoset liver microsomes assessed as metabolite MF-1 formation at 500 uM after 120 mins by radio-HPLC chromatography; settings: 2 h; outline: as §2
[12] = Drug metabolism in marmoset liver microsomes assessed as metabolite MF-3 formation at 500 uM after 120 mins by radio-HPLC chromatography; settings: 2 h; outline: as §2
[13] = Drug metabolism in marmoset liver microsomes assessed as metabolite MF-3 formation at 500 uM after 120 mins by LC/MS/MS analysis; settings: 2 h; outline: as §2
[14] = Drug metabolism in marmoset liver microsomes assessed as 4-hydroxydebrisoquine formation at 500 uM after 120 mins by LC/MS/MS analysis; settings: 2 h; outline: as §2
[15] = Drug metabolism in marmoset liver microsomes assessed as 4-hydroxydebrisoquine formation at 500 uM after 120 mins by radio-HPLC chromatography; settings: 2 h; outline: as §2

SMILES: N=C(N)N1Cc2ccccc2C(O)C1 (stereo not given)
Drug metabolism [2]: metabolite_detected
Drug metabolism [3]: metabolite_detected
Drug metabolism [1]: metabolite_detected

SMILES: N=C(N)N1CCc2ccc(O)cc2C1
Drug metabolism [1]: metabolite_detected

SMILES: N=C(N)N1CCc2cccc(O)c2C1
Drug metabolism [1]: metabolite_detected

SMILES: N=C(N)N1CCc2ccccc2C1.O=S(=O)(O)O
Drug metabolism [4]: metabolite_detected
Drug metabolism [5]: metabolite_detected
Drug metabolism [6]: metabolite_detected
Drug metabolism [7]: metabolite_detected
Drug metabolism [8]: metabolite_detected
Drug metabolism [9]: metabolite_detected

SMILES: N=C(N)N1CCc2cc(O)ccc2C1
Drug metabolism [1]: metabolite_detected

Second part, the molecule after the results:

Drug metabolism [1]: metabolite_detected
SMILES: N=C(N)N1CCc2c(O)cccc2C1

Drug metabolism [1]: metabolite_detected
SMILES: N=C(N)N1CCc2cc(O)c(O)cc2C1

Drug metabolism [10]: metabolite_detected
Drug metabolism [11]: metabolite_detected
Drug metabolism [12]: metabolite_detected
Drug metabolism [13]: metabolite_detected
Drug metabolism [14]: metabolite_detected
Drug metabolism [15]: metabolite_detected
SMILES: N=[14C](N)N1CCc2ccccc2C1
